M1 antag: blocks human M1 muscarinic receptor; AID 588852; P11229; CHO-K1 hM1, Fluo-8 calcium fluorescence, ACh EC80 antagonist; 360,000 compounds, 1.3% hits; inhibition, % at 3 µM;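 active = percent inhibition above its own plate's cutoff, namely the mean of that plate's compound wells plus 3 SD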;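 also: peak over basal fluorescence ratio during 140 s after agonist addition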
TAAR1 antag: human TAAR1 antagonism; Q96RJ0; CHO RD-HGA16 TAAR1, Fluo-8 calcium fluorescence, antagonist; inhibition, % at 3 µM; 360,000 compounds, 1.5% hits; AID 624466;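 active = inhibition above a per-plate cutoff, the mean inhibition of test compounds on that plate plus 3 SD, cut at about 49% in these data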
Target sequence (Q96RJ0 whole entry, looked up): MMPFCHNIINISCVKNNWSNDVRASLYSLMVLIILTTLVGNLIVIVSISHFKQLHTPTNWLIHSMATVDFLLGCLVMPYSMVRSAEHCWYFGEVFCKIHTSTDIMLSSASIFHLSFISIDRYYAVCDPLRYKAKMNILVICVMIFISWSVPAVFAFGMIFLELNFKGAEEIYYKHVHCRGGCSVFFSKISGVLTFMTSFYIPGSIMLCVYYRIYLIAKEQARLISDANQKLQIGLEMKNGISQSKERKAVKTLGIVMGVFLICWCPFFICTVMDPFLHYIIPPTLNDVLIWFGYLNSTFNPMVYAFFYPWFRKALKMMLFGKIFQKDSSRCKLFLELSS
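Material: CHO RD-HGA16 cells bearing hTAAR1; compound dosing: one-point dosing, 3 µM nominal final; schedule: dye loading 75 min at 37 °C, then 30 min room temperature; measured by: calcium fluorescence with Fluo-8; control set: vehicle and agonist controls; replication: n of 1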
CHRM1 PAM: potentiates human M1 receptor response to acetylcholine; CHO-K1 hM1, Fluo-8 calcium fluorescence, ACh EC20; 0% = ACh EC20, 100% = maximal ACh; activation, % at 3 µM; 360,000 compounds, 0.088% hits; P11229; in the data active = activation above about 19%, passing the limit was not always enough
CHRM1 agonist: human M1 muscarinic receptor agonism. P11229. CHO-K1 hM1, Fluo-8 calcium fluorescence, agonist mode; 0% DMSO, 100% acetylcholine EC100. activation, % at 3 µM. 360,000 compounds, 0.33% hits. AID 588814;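 active = activation above the run's mean compound activation plus 3 SD, cut at about 16% in these data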;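 also: peak over basal fluorescence ratio within a 140 s kinetic read after compound addition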
TAAR1 agonist: agonists of human TAAR1; 360,000 compounds, 0.99% hits; CHO RD-HGA16 TAAR1, Fluo-8 calcium fluorescence; vehicle wells 0%, saturating PEA agonist 100%; Q96RJ0; activation, % at 3 µM;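 active = activation above the mean activation of all test compounds in the run plus 3 SD, cut at about 38% in these data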
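Assay system – CHO-derived RD-HGA16 cells with stable Gα16 and human TAAR1 · Compound dosing – one-point dosing at 3 µM (nominal) · Incubation – 17-24 h seeding, 75 min 37 °C dye, 30 min RT · Measured by – kinetic Fluo-8 calcium fluorescence · Control set – DMSO vehicle as 0%, PEA at EC100 as 100% · Repeats – single well for each compound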
nonsel antag count: counter-screen for TAAR1 antagonists: nonselective antagonists. shares compounds with TAAR1 antag. 2,400 compounds, 77% hits. counterscreen cell line, calcium fluorescence, antagonist mode. inhibition, % at 3 µM. AID 651780; in the data active = inhibition above about 22%;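 also: CHO-Ga16 host cells stimulated with ATP at an EC80 level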
TAAR1 ant conf: human TAAR1 antagonism, confirmed | shares compounds with TAAR1 antag | 2,400 compounds, 40% hits | TAAR1-expressing cells, fluorescence antagonist read-out | inhibition, % at 3 µM; in the data active = inhibition above about 49%;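 also: CHO-Ga16 host cells challenged with agonist PEA near its EC80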
Ga16 nonsel ag: nonselective Ga16 agonism, counter-screen | shares compounds with TAAR1 antag | Ga16-expressing cells, calcium fluorescence, agonist counterscreen | activation, % at 3 µM | 2,400 compounds, 18% hits; in the data active = activation above about 12%
TAAR1 ag counter: activates human TAAR1 in antagonist counter-screen | hTAAR1 cell line, fluorescence activation, agonist mode | activation, % at 3 µM | 2,400 compounds, 2% hits | AID 651955 | shares compounds with TAAR1 antag; in the data active = activation above about 37%;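 also: CHO cells stably expressing TAAR1 with calcium dye readout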
Large screens that a line does not name were inactive (follow-up assays come after a bar, where shown). Hits are enriched below; roughly 3.4% of the tested compounds scored in any of these assays.

COc1cc(/C=C/C(=O)CC(=O)/C=C/c2ccc(O)c(OC)c2)ccc1O	TAAR1 antag 69, CHRM1 agonist 19 | nonsel antag count 48 | TAAR1 ant conf 50 | Ga16 nonsel ag 28 | TAAR1 ag counter inactive
C=CCn1c(=O)/c(=C/c2ccc(Cl)cc2)s/c1=C(/C#N)c1nnc2n1CCCCC2	TAAR1 antag 49.5 | nonsel antag count 26.8 | TAAR1 ant conf inactive | Ga16 nonsel ag inactive | TAAR1 ag counter inactive
Cc1ccc(S(=O)(=O)N2CCOCC2)cc1NC(=O)COC(=O)COc1ccc(C#N)cc1	none
Cn1c(N)c(C(=O)COC(=O)c2ccc(OC(F)F)cc2)c(=O)n(C)c1=O	none
COc1ccccc1NC(=O)Nc1nc(CC(=O)N2CCN(c3ccccc3OC)CC2)cs1	TAAR1 antag 69.1 | nonsel antag count 34.7 | TAAR1 ant conf 54.2 | Ga16 nonsel ag inactive | TAAR1 ag counter inactive
COc1ccc(Nc2nc(-c3ccccc3)nc3ccccc23)cc1S(=O)(=O)N1CCOCC1	TAAR1 antag 72 | nonsel antag count 35 | TAAR1 ant conf 57 | Ga16 nonsel ag 13 | TAAR1 ag counter inactive
COc1ccccc1Nc1nnc(SCc2nnc(-c3cc(OC)c(OC)c(OC)c3)o2)s1	TAAR1 antag 58 | nonsel antag count 25 | TAAR1 ant conf inactive | Ga16 nonsel ag inactive | TAAR1 ag counter inactive
O=C(NCCc1ccccc1)C(c1ccccc1)N(C(=O)c1csnn1)C1CC1 (stereo unspecified)	none
CCCC(=O)N1CCC1(C)C(=O)Nc1scc(C)c1C#N (stereo unspecified)	none (no result: TAAR1 antag, TAAR1 agonist)
CCC/C=C/c1ccc(CN2C(C)C(=O)N(Cc3cn(CCC4OCCO4)nn3)CCS2(=O)=O)cc1 (stereo unspecified)	none
CN1CCN(C(c2ccccc2)c2ccc(Cl)cc2)CC1 (stereo unspecified)	none
CC12CCC3C(CCC4CC(O)CCC43C)C1CC(=O)C2 (stereo unspecified)	none
COc1ccc(/C=N/NC(=O)c2cccc(NC(=O)c3ccccc3Cl)c2)c(OC)c1	TAAR1 antag 60 | nonsel antag count 24 | TAAR1 ant conf inactive | Ga16 nonsel ag inactive | TAAR1 ag counter inactive
COc1ccccc1N(C)S(=O)(=O)c1ccc(C(=O)OCC(=O)NCc2cccs2)cc1	TAAR1 antag 83.1 | nonsel antag count 38.0 | TAAR1 ant conf 61.8 | Ga16 nonsel ag inactive | TAAR1 ag counter inactive
COc1ccc(-c2csc(C(O)c3ccc(OC)cc3)n2)cc1 (stereo unspecified)	none
O=C(NCCCN1CCOCC1)c1ccc(/C=C2\Oc3ccccc3N(Cc3ccccc3F)C2=O)cc1	none
CCCCc1c(-c2ccc(F)cc2)ncn1CCc1ccccc1OC	TAAR1 antag 54.5 (no result: M1 antag, CHRM1 PAM, CHRM1 agonist) | nonsel antag count 23.1 | TAAR1 ant conf inactive | Ga16 nonsel ag inactive | TAAR1 ag counter 42.6
CC(=O)Nc1cccc(-c2cc(NC(C)=O)c3ncc(-c4ccc(C(C)=O)cc4)n3c2)c1	none
Cn1c(=O)c2cc(NC(=S)NCc3ccccc3F)ccc2n1Cc1cccc(C(F)(F)F)c1	none
COc1ccc(CCNC2CC(=O)N(CCc3ccccc3)C2=O)cc1 (stereo unspecified)	none
CC1CC(C)(C)NC2(CCCC2)N1 (stereo unspecified)	none
Cc1nc2ccccc2c2oc(C(=O)NCC3COc4ccccc4O3)cc12 (stereo unspecified)	TAAR1 antag 54 | nonsel antag count 35 | TAAR1 ant conf inactive | Ga16 nonsel ag inactive | TAAR1 ag counter inactive
